High-throughput results (PubChem BioAssay)
Compounds with a hit are over-represented: about 1.6% of the library has one in this group of screens.
SUMO1-SIM PPI = modulators of SUMO1 protein-protein interactions, primary screen, biochemical, uHTS; AID 602429, 2012; SUMO1 binding to a labelled peptide, TR-FRET, 1 h; hit rate 0.33% among 360,000; inhibition, % at 20 µM; in the data active = inhibition above about 37%
Target sequence (P63165 whole entry, looked up): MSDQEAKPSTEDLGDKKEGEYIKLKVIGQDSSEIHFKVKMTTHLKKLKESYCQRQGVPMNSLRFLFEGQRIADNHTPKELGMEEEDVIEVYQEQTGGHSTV
CFTR F508del cor = F508del CFTR correction, initial screen, CFBE line, single point; activity (quench increase), % at 7.58 µM; hit rate 0.36% among 350,000; CFBE cells, YFP halide quenching; stimulated with forskolin plus potentiator P3; % fluorescence drop versus neutral controls;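 active = mean added fluorescence quench of at least 8% versus neutral control, with both replicates also reaching 8%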;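 note: cells transiently co-express mutant CFTR-F508del with the halide-sensitive YFP; corrector assay measuring rescue of mutant channel to the surface after 24 h compound exposure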
LMPTP inh = LMPTP phosphatase inhibitors, primary screen, biochemical, fluorescence intensity, uHTS | Low molecular weight phosphotyrosine protein phosphatase (Homo sapiens), P24666 | recombinant LMPTP-A, OMFP fluorogenic substrate | inhibition, % at 20 µM | hit rate 0.22% among 360,000;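 active = compounds that cut the enzyme signal by at least half of the control window in the single-dose screen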;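 note: plate controls were DMSO wells with enzyme plus substrate for no effect and substrate without enzyme for full effect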
Target sequence (P24666 whole entry, looked up): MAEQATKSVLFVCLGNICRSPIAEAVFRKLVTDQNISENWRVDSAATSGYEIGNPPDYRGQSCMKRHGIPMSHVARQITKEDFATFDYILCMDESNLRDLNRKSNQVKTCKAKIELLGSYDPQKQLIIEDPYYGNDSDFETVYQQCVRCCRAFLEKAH
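Test system: LMPTP-A, protein tyrosine phosphatase of low molecular weight; Input: 0.625 nM enzyme; Incubation: 50 min dark incubation at room temperature; Signal: endpoint fluorescence intensity from OMFP dephosphorylation; Read-out basis: % inhibition versus control wells.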
STEP inh = STEP phosphatase inhibitors, primary screen, biochemical, fluorescence intensity, uHTS. Tyrosine-protein phosphatase non-receptor type 5 (Homo sapiens), P54829. recombinant STEP, OMFP fluorogenic substrate. inhibition, % at 20 µM. hit rate 0.25% among 360,000;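 active = inhibition at 20 µM, scaled per plate between control wells, above about 37%, limit read from the data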;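 note: 0% = DMSO with enzyme and substrate and 100% = substrate only without enzyme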
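Material: STEP (striatal-enriched tyrosine phosphatase) enzyme, cell-free | Medium: 50 mM Bis-Tris pH 6.0 with 2.5 mM DTT and 0.005% Tween 20 | Read-out: Percent inhibition scaled to no-enzyme and uninhibited-enzyme controls, plate-pattern corrected | Signal: Fluorescence read at 480 nm ex / 540 nm em | Times: 20 min reaction, room temperature, in the dark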
DNMT1 inh = human DNMT1 methyltransferase inhibitors, primary screen, biochemical, molecular beacon, fluorescence, HinP1I cleavage, uHTS; AID 588458, 2011; DNA (cytosine-5)-methyltransferase 1 (Homo sapiens), P26358; inhibition (reported as % activation of signal), % at 10 µM; hit rate 0.83% among 360,000; in the data active = inhibition above about 50%
Scp-1 inhibitor = Scp-1 phosphatase inhibitors, primary screen, biochemical, colorimetric, uHTS | AID 493091, 2011 | hit rate 0.88% among 340,000 | Recombinant Scp1, phosphopeptide, malachite green phosphate absorbance | inhibition, % at 20 µM;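 active = inhibition above about 50% at 20 µM, limit read from the data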;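 note: plate controls were DMSO wells with enzyme for no effect and wells lacking enzyme for full effect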
Target sequence (Q9GZU7 76-261 limits assumed): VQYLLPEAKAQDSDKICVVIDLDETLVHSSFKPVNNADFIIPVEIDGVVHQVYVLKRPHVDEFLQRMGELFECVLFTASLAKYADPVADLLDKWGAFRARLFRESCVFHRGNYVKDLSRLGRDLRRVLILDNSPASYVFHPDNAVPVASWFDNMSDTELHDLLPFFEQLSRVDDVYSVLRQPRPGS
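System: SCP-1 catalytic domain; Reagent: Phospho 17-mer peptide substrate; Doses: one concentration, 20 µM, with 1.0% DMSO; Incubation: 45 min room-temperature reaction, 5 min colour, 30 min stabiliser; Signal: Phosphate-binding colour reagent, absorbance read at 630 nm.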
Scp1 confirm = Scp-1 phosphatase inhibitors, retest, confirmation, biochemical, colorimetric, single concentration; shares compounds with Scp-1 inhibitor; recombinant SCP-1 catalytic domain, phosphate release, malachite green absorbance; inhibition, % at 20 µM; hit rate 61% among 2,500;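 active = inhibition of at least 30% at 20 µM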;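 note: plate controls were DMSO with enzyme for no effect and buffer wells lacking enzyme for full effect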
MG interference = colorimetric readout interference by compounds, confirmation, artefact control for Scp-1 inhibitor project, biochemical, single concentration. AID 540313, 2011. shares compounds with Scp-1 inhibitor. Colorimetric interference counterscreen, malachite green absorbance 630 nm. apparent inhibition (interference), % at 20 µM. 2,500 tested, under 10 active;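 active = inhibition of at least 30% at 20 µM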;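 note: compounds added after enzyme reaction finished so only phosphate colour detection is probed; plate controls were DMSO wells with completed Scp-1 reaction for no effect and substrate wells lacking enzyme for full effect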
Scp1 DSF = Scp-1 binding by thermal shift, confirmation, orthogonal assay for Scp-1 inhibitor project, biophysical, differential scanning fluorimetry. hit rate 25% among 1,500. shares compounds with Scp-1 inhibitor. AID 540329, 2011. Recombinant SCP1, Sypro Orange thermal shift Tm. thermal shift relative to vanadate control, % at 40 µM;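 active = substances whose mean melting-temperature shift, as a percentage of the reference inhibitor's shift, reaches about 5.3%, limit read from the data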;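 note: 0% = Tm of DMSO wells and 100% = Tm with sodium orthovanadate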
DNMT1 interf DR = spectral interference with molecular beacon fluorescence, dose response, artefact control for DNMT1 inhibitor project, biochemical, fluorescent molecular beacon; shares compounds with DNMT1 inh; spectral interference counter-screen; IC50, µM; 200 tested, under 10 active; AID 602382, 2012
DNMT1 confirm = DNMT1 methyltransferase inhibitor retest, confirmation, biochemical, molecular beacon, fluorescence, single concentration. DNMT1 molecular beacon HinP1I cleavage. AID 602385, 2012. hit rate 8% among 2,300. shares compounds with DNMT1 inh. inhibition, % at 10 µM;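 active = average inhibition of at least 30% in the single-concentration confirmation test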
DNMT1 interf = counter-screen for DNMT1 inhibitors: spectral interference | hit rate 1% among 2,300 | activation (fluorescence interference), % at 10 µM | DNMT1 molecular beacon spectral interference counterscreen, fluorescence 485/520 | shares compounds with DNMT1 inh;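 active = activation of at least 30% at 10 µM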;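 note: DNMT1 catalytic domain with a HinP1I cleavage step and a FAM/dabcyl DNA beacon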
STEP conf = STEP phosphatase inhibitor hit confirmation, biochemical, fluorescence intensity, single concentration; shares compounds with STEP inh; hit rate 32% among 520; inhibition, % at 20 µM; recombinant STEP, OMFP fluorogenic substrate;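 note: 0% = enzyme with substrate plus DMSO and 100% = substrate without enzyme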
Active calls of the source: *; · = no result shown. Unless noted, the rule behind the calls is not given here.

SMILES	SUMO1-SIM PPI	CFTR F508del cor	LMPTP inh	STEP inh	DNMT1 inh	Scp-1 inhibitor	DNMT1 confirm	DNMT1 interf	others
Oc1ccccc1C=Nc1cccc2ccccc12	0.0	-0.4	-1.5	-1.0	-7.8	-9.4	·	·
CCCCSc1nc2c(cc1C#N)CCC2	-0.6	·	1.4	-0.8	3.3	-10.7	·	·
O=C(N/N=C/c1cccc([N+](=O)[O-])c1)c1cc2c(ccc3ccccc32)o1	4.9	·	64.4*	98.6*	44.4	98.8*	·	·	Scp1 confirm=68.2*;MG interference=-12.0;Scp1 DSF=-10.6;STEP conf=32.0
FC(F)(F)c1ccc(Nc2nnnc3ccccc23)cc1	-8.2	-4.6	51.1*	96.6*	-1.5	72.5*	·	·	Scp1 confirm=61.7*;MG interference=-13.4;Scp1 DSF=-23.6;STEP conf=-7.8
C[C@H]1CCCCO[C@H](CN(C)C(=O)Nc2ccccc2)[C@@H](C)CN([C@@H](C)CO)C(=O)c2cc(NS(=O)(=O)c3cccs3)ccc2O1	·	-1.0	·	·	·	·	·	·
O=C(Nc1ccc(Br)cc1)c1cc(-c2cccs2)on1	2.1	-1.7	6.2	1.9	13.9	4.0	·	·
Cc1ccc(S(=O)(=O)Nc2ccc3c(c2)C(=O)N([C@@H](C)CO)C[C@H](C)[C@@H](CN(C)S(=O)(=O)c2cn(C)cn2)O3)cc1	·	-0.1	·	·	·	·	·	·
CCOc1cc(/C=C2\CCCc3c2nc2ccccc2c3C(=O)O)ccc1OC	8.5	4.7	-5.7	-49.6	61.0*	-7.1	2.1	0.7
CCOC(=O)N1CCN(CC(O)COc2ccccc2C(C)C)CC1 (stereo not drawn)	-2.0	·	0.2	-0.9	3.0	-7.6	·	·
CNC[C@H]1OCCCC[C@@H](C)Oc2ccc(NC(=O)Nc3c(C)noc3C)cc2C(=O)N([C@H](C)CO)C[C@H]1C	·	-5.5	·	·	·	·	·	·
Cc1c(CCC(=O)O)c(=O)oc2c(C)c(OCc3cc4c(cc3Cl)OCO4)ccc12	81.1*	0.3	76.6*	94.0*	2.2	59.4*	·	·	Scp1 confirm=38.7*;MG interference=-20.8;Scp1 DSF=-35.9;STEP conf=50.9*
C[C@@H]1CN([C@@H](C)CO)S(=O)(=O)c2ccc(C#CC3(O)CCCC3)cc2O[C@H]1CN(C)C(=O)c1cccnc1	·	-2.3	·	·	·	·	·	·
COC(=O)c1cc(NC(=O)Cc2cccs2)cc(C(=O)OC)c1	2.6	1.1	47.5	21.1	57.8*	75.7*	6.6	-1.7	Scp1 confirm=64.8*;MG interference=-17.8;Scp1 DSF=6.3*
CC(C)[C@H](NC(=O)c1ccco1)C(=O)OCc1cc(=O)n2c(n1)sc1ccccc12	11.3	3.6	20.8	-0.4	83.9*	82.9*	16.9	-0.6	Scp1 confirm=59.5*;MG interference=-14.2;Scp1 DSF=1.6
Cc1c(C)n(C(=O)CSc2nc3ccccc3[nH]2)c2ccccc12	1.0	·	15.0	83.7*	99.8*	98.4*	13.4	-2.3	Scp1 confirm=60.4*;MG interference=-7.9;Scp1 DSF=5.8*;STEP conf=52.2*
COc1cccc(-c2ccc([C@@H]3[C@@H](CO)N4C(=O)CN(C(=O)NC(C)C)C[C@H]34)cc2)c1	·	-2.3	·	·	·	·	·	·
COc1ccc(-n2c(SCC(=O)Nc3ccc(NC(C)=O)cc3)nc3ccccc3c2=O)cc1	11.2	-0.5	-0.9	2.1	-7.6	-3.7	·	·
COc1ccc(NC(=O)c2c3c(nc4ccccc24)CCC3)cc1S(=O)(=O)N1CCOCC1	9.0	·	2.4	7.5	85.8*	80.8*	8.1	2.7	Scp1 confirm=58.5*;MG interference=-13.6;Scp1 DSF=10.6*
O=C(Nc1cccc(-c2nc3ccccc3s2)c1)c1cc(=O)c2ccccc2o1	3.2	·	37.3	79.5*	51.5*	71.9*	1.2	1.4	Scp1 confirm=43.4*;MG interference=-14.0;Scp1 DSF=-6.3;STEP conf=4.5
Cc1ccccc1NC(=O)CSc1ccsc1[N+](=O)[O-]	6.1	·	49.8	18.1	104.4*	72.2*	49.5*	-2.0	Scp1 confirm=62.3*;MG interference=-15.1;Scp1 DSF=13.6*;DNMT1 interf DR=>99
CCOCCCn1c(=NC(C)=O)c(C#N)cc2c(=O)n3cccc(C)c3nc21	7.7	·	21.9	-1.0	22.4	9.7	·	·
COc1ccc(OC)c(N2C(=O)[C@@H]3C(c4ccccc4Cl)=NO[C@@H]3C2=O)c1	13.1	·	27.2	55.1*	114.5*	47.6	60.5*	2.0	DNMT1 interf DR=>99;STEP conf=79.7*
CC1CCCCC1NC(=O)COC(=O)c1c2c(nc3ccccc13)/C(=C\c1ccco1)CC2 (stereo not drawn)	22.3	0.9	50.4*	24.3	85.4*	50.2*	10.3	1.8	Scp1 confirm=60.5*;MG interference=-8.2;Scp1 DSF=9.4*
O=C(O)c1ccc(/C=N/NC(=O)c2cc3c(ccc4ccccc43)o2)cc1	14.5	2.0	66.7*	98.4*	0.0	79.2*	·	·	Scp1 confirm=71.2*;MG interference=-9.0;Scp1 DSF=1.0;STEP conf=7.3
COc1ccccc1CNc1nc(NCc2ccc(C)cc2C)c2sccc2n1	-5.8	·	15.4	11.4	-26.0	·	·	·
CO[C@H]1CN(C)C(=O)c2cc(NC(=O)c3cccc(F)c3)ccc2OC[C@@H](C)N(C(C)=O)C[C@H]1C	·	-2.1	·	·	·	·	·	·
O=C(NCCc1ccccc1)C1CC(=O)N(CCc2ccccc2)C1 (stereo not drawn)	1.0	-0.5	-1.7	1.8	-0.7	-0.9	·	·	Scp1 confirm=-1.6;MG interference=-4.0
COc1cccc(C(=O)Nc2ccccc2C(=O)N2CCCC2)c1	-0.7	·	-0.3	3.3	-3.3	-6.7	·	·
